The text below walks through data of ChEMBL document CHEMBL3227967, “Quantitative structure-activity relationships in 1-aryl-2-(alkylamino)ethanol antimalarials” (J Med Chem, 1979).

This series is described as follows: Lipophilicity, log P of the compound in 0.1 N HCl solution. The class given is physicochemical. To be noted: 0.1 N HCl solution; read-out: logP. The essentials: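 Partition coefficients of the hydrochloride salts were measured from 0.1 N HCl solution unless a footnote says otherwise. Some entries were not measured. They were calculated by adding the Δlog P of the corresponding phenanthrene analogues to the measured log P of a reference hydrochloride.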

As usually defined, the logP is the decadic logarithm of the partition coefficient of the neutral form, usually between octanol and water. `CCCCN(CCCC)CC(O)c1cnc2c(Cl)cc(Cl)cc2c1` (configuration not stated): the logP was 2.46.
The same measure for `CN(C)CC(O)c1cc(-c2ccccc2)nc(-c2ccccc2)c1` (configuration not stated): 2.25; for `CCN(CC)CC(O)c1cc(-c2ccccc2)nc(-c2ccccc2)c1` (configuration not stated): 2.54.
The value for `CCCN(CCC)CC(O)c1cc(-c2ccccc2)nc(-c2ccccc2)c1` (configuration not stated) was 3.29; that for `CCCCN(CCCC)CC(O)c1cc(-c2ccccc2)nc(-c2ccccc2)c1` (configuration not stated) was 4.17.
The value for `CCCCCN(CCCCC)CC(O)c1cc(-c2ccccc2)nc(-c2ccccc2)c1` (configuration not stated) was 5.18; that for `CCCCCCN(CCCCCC)CC(O)c1cc(-c2ccccc2)nc(-c2ccccc2)c1` (configuration not stated) was 6.11.
Regarding `CCCCCCCN(CCCCCCC)CC(O)c1cc(-c2ccccc2)nc(-c2ccccc2)c1` (configuration not stated), the logP turned out to be 7.11.
The same measure for `CNCC(O)c1cc(-c2ccccc2)nc(-c2ccccc2)c1` (configuration not stated): 2.15.
`CCNCC(O)c1cc(-c2ccccc2)nc(-c2ccccc2)c1` (configuration not stated): the logP turned out to be 2.59.
The same measure for `CCCNCC(O)c1cc2ccccc2c2ccccc12` (configuration not stated): 1.86; for `CCN(CC)CC(O)c1cc2ccccc2c2ccccc12` (configuration not stated): 1.37; for `CCCN(CCC)CC(O)c1cc2ccccc2c2ccccc12` (configuration not stated): 2.12.
On to `CCCCN(CCCC)CC(O)c1cc2ccccc2c2ccccc12` (configuration not stated), for which the logP was found to be 3.
As for `CCCCCN(CCCCC)CC(O)c1cc2ccccc2c2ccccc12` (configuration not stated), the logP was found to be 4.01.
The value for `CCCCCCN(CCCCCC)CC(O)c1cc2ccccc2c2ccccc12` (configuration not stated) was 4.94; that for `CCCCCCCN(CCCCCCC)CC(O)c1cc2ccccc2c2ccccc12` (configuration not stated) was 5.94.
On to `CNCC(O)c1cc2ccccc2c2ccccc12` (configuration not stated), for which the logP was determined as 0.98.
The value for `CCNCC(O)c1cc2ccccc2c2ccccc12` (configuration not stated) was 1.42.
For the molecule `CCCCCCCN(CCCCCCC)CC(O)c1cc2c(Cl)cc(Cl)cc2c2ccc(C)nc12` (configuration not stated), the logP worked out at 6.01.
The value for `CCCCN(CCCC)CC(O)c1cnc2c(Cl)cc(Cl)cc2c1Cl` (configuration not stated) was 3.17; that for `CCCCN(CCCC)CC(O)c1cnc2cc(Cl)ccc2c1Cl` (configuration not stated) was 2.46.
The same measure for `CCCCN(CCCC)CC(O)c1cnc2c(C(F)(F)F)cccc2c1Cl` (configuration not stated): 2.63; for `CCCCN(CCCC)CC(O)c1cnc2c(-c3ccccc3)cccc2c1Cl` (configuration not stated): 3.71; for `CCCCN(CCCC)CC(O)c1cnc2c(C(F)(F)F)cccc2c1` (configuration not stated): 1.92.
`CCCCN(CCCC)CC(O)c1cnc2c(C)cc(C)cc2c1Cl` (configuration not stated): the lipophilicity (logP) was 2.87.
On to `CCCCN(CCCC)CC(O)c1c(Cl)cc(Cl)c2ncccc12` (configuration not stated), for which the lipophilicity (logP) turned out to be 2.46.
The same measure for `CCN(CC)CC(O)c1cc(Cl)cc2cccnc12` (configuration not stated): 0.12.
The value for `CCCCN(CCCC)CC(O)c1cc(Cl)cc2cccnc12` (configuration not stated) was 1.75; that for `CCN(CC)CC(O)c1ccc(Cl)c2c(C)ccnc12` (configuration not stated) was 0.68; that for `CCCCN(CCCC)CC(O)c1ccc(Cl)c2c(C)ccnc12` (configuration not stated) was 2.31.
The value for `CCN(CC)CC(O)c1cc(Cl)cc2c(C)ccnc12` (configuration not stated) was 5.25; that for `CCCCN(CCCC)CC(O)c1cc(Cl)cc2c(C)ccnc12` (configuration not stated) was 2.31.
Take `CCCCCCN(CCCCCC)CC(O)c1cc(Cl)c2nc(-c3ccccc3)ccc2c1` (configuration not stated): the logP is 5.65.
The value for `Cc1cc(C(O)CN2CCCCCC2)cc2ccc(-c3ccccc3)nc12` (configuration not stated) was 3.47; that for `Cc1cc(-c2ccccc2)nc2c(C)cc(C(O)CN3CCCCCC3)cc12` (configuration not stated) was 4.03; that for `OC(CN1CCCCCC1)c1ccc2c(Cl)cc(-c3ccccc3)nc2c1` (configuration not stated) was 3.62.
Take `OC(CN1CCCCCC1)c1cccc2ccc(-c3ccccc3)nc12` (configuration not stated): the logP was determined as 2.91.
Consider `CC(=O)N1CCCCC1CC(O)c1cc(C23CC4CC(CC(C4)C2)C3)nc2c(Cl)cc(Cl)cc12` (configuration not stated), for which the logP is 4.29.
The value for `CCCCNCC(O)c1cc2ccccc2c2ccccc12` (configuration not stated) was 2.3; that for `CCCCCNCC(O)c1cc2ccccc2c2ccccc12` (configuration not stated) was 2.8.
The same measure for `OC(c1cc2ccccc2c2ccccc12)C1CCCCN1` (configuration not stated): 2.01.
